High-throughput results (PubChem BioAssay)
KCNK3 block – human KCNK3 channel inhibition, primary screen; CHO-KCNK3 thallium flux, FluxOR fluorescence; hits give low values; AID 602410; O14649; 340,000 compounds, 0.84% hits; B-score at 10 µM;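 active means B-score under library mean minus 4 SD, starting fluorescence ratio at most library mean plus 5 SD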;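 further: more negative B-score means stronger inhibition of thallium flux through KCNK3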
Target sequence (O14649 whole entry, looked up): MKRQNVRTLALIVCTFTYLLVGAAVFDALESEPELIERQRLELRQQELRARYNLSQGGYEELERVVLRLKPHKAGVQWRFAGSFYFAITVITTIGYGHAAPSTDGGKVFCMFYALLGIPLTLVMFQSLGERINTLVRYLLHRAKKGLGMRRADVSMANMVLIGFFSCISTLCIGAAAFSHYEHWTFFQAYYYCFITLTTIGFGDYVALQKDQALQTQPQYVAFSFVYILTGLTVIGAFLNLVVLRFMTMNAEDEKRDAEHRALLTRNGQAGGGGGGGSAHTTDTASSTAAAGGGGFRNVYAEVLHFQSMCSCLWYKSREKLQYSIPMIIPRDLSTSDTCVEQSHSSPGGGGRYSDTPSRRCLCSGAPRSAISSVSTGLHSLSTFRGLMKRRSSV
Kir21 block – blocks the mouse Kir2.1 inward-rectifier potassium channel. AID 1672. B-score at 10 µM. P35561. 310,000 compounds, 0.85% hits. HEK293-Kir2.1, FluxOR thallium flux fluorescence; hits give low values;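 active means fluorescence ratio B-score at or below minus 3 SD of library scores, with starting-brightness B-score within 2 SD, cut at about -4.2 in these data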;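 further: channel flux triggered by added potassium and thallium sulfate stimulus; B-score of peak minus minimum fluorescence over baseline after thallium stimulus; more negative B-score means stronger Kir2.1 block with less thallium influx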
KCNK9 block – inhibitors of human KCNK9 two-pore domain potassium channel. Q9NPC2. HEK293 KCNK9, FluxOR thallium flux fluorescence; hits give low values. B-score at 10 µM. 310,000 compounds, 1.2% hits. AID 488922;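 active means ratio B-score over 3 SD below the library mean, with starting fluorescence within 5 SD of its mean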;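 further: negative B-score means less thallium flux so channel inhibition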
KCNQ1 pot – potentiates or activates the human KCNQ1 potassium channel | CHO-K1 KCNQ1, thallium flux FluxOR fluorescence; hits give high values | 310,000 compounds, 0.35% hits | B-score at 10 µM | P51787;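 active means fluorescence ratio B-score, a plate-corrected score, at least three library SD, with initial intensity B-score within 5 SD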
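Doses: Single concentration per compound, DMSO matched to controls | Test system: KCNQ1-transfected CHO-K1 cells | Timing: 90 min dye loading and 20 min compound exposure, both at room temperature | Measured by: Kinetic FluxOR thallium fluorescence, 10-s 1-Hz baseline, 110-s post-stimulus read | Medium: Assay buffer with matched DMSO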
hERG protect – compounds protecting human hERG from proarrhythmic drug block; activation (rescue from dofetilide block), less the hit threshold, % at 10 µM; AID 1511; 310,000 compounds, 0.51% hits; CHO-hERG, FluxOR thallium flux, dofetilide IC70 present; Q12809;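 active means activation above the mean of controls blocked by dofetilide plus 5 SD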;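 further: thallium influx through hERG after potassium depolarization seen as dye fluorescence rise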
KCNQ1 block – human KCNQ1 channel inhibition | B-score at 10 µM | CHO-K1 KCNQ1, FluxOR thallium flux fluorescence; hits give high values | 310,000 compounds, 1.3% hits | P51787;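 active means compounds whose thallium flux B-score, printed positive for inhibition, exceeds three library SD while starting fluorescence stays within three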;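 further: channel opened by potassium depolarization with thallium stimulus after 20 min compound exposure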
* hit, by the source's call. Only some compounds are listed: those with a hit (about 3.7% of all), similar ones and a draw of the others.

CN(C(=O)COc1cc(=O)n(C)c2ccccc12)c1ccc(Cl)cc1 was read as KCNK3 block inactive, Kir21 block -0.56, KCNK9 block inactive, KCNQ1 pot inactive, hERG protect -12 and KCNQ1 block inactive.
CCN(CC)CCN(C(=O)c1cc2ccccc2cc1OC)c1nc2ccc(OC)cc2s1 was read as KCNK3 block inactive, Kir21 block 0.45, KCNK9 block inactive, KCNQ1 pot inactive, hERG protect -22 and KCNQ1 block 9*.
Screening Cc1cccc(NC(=O)CCN2C(=O)c3ccccc3S2(=O)=O)c1C returned KCNK3 block inactive, Kir21 block 0.06, KCNK9 block inactive, KCNQ1 pot inactive, hERG protect -5 and KCNQ1 block inactive.
Screening CCOC(=O)c1ccc(NC(=O)Nc2ccc(F)cc2)cc1 returned KCNK3 block inactive, Kir21 block 0.99, KCNK9 block inactive, KCNQ1 pot inactive, hERG protect -9 and KCNQ1 block inactive.
`O=C(COC(=O)Cc1ccc(-c2ccccc2)cc1)NCc1ccccc1` gave KCNK3 block inactive, Kir21 block 1.1, KCNK9 block inactive, KCNQ1 pot inactive, hERG protect -1 and KCNQ1 block inactive.
For CC1Cc2ccccc2N1S(=O)(=O)c1cccc(C(=O)NCCCO)c1 (stereo not drawn) the results were KCNK3 block inactive, Kir21 block 0.47, KCNK9 block inactive, KCNQ1 pot inactive, hERG protect -4 and KCNQ1 block inactive.
`CNC(=O)CSc1nnc(-c2ccco2)n1-c1ccc(C)cc1` gave KCNK3 block inactive, Kir21 block 1.1, KCNK9 block inactive, KCNQ1 pot inactive, hERG protect 48* and KCNQ1 block inactive.
Screening COc1cc(C)c(C(C)C)cc1S(=O)(=O)NC1CC(C)(C)NC(C)(C)C1 returned KCNK3 block inactive, Kir21 block -1.5, KCNK9 block inactive, KCNQ1 pot inactive, hERG protect 5.7* and KCNQ1 block inactive.
`Cc1nc2c(-c3ccc(F)cc3)cnn2c2c1CCC2` gave KCNK3 block inactive, Kir21 block 1.6, KCNK9 block inactive, KCNQ1 pot inactive, hERG protect -4 and KCNQ1 block inactive.
`COc1ccc(NC(=O)C(=O)NNC(=O)c2cccs2)c(OC)c1` gave KCNK3 block inactive, Kir21 block 0.84, KCNK9 block inactive, KCNQ1 pot 22*, hERG protect 12* and KCNQ1 block inactive.
`O=C(Nc1ccc(Cl)cc1)c1cccs1` gave KCNK3 block inactive, Kir21 block 0.61, KCNK9 block -7.2*, KCNQ1 pot inactive, hERG protect -14 and KCNQ1 block inactive.
`c1csc(-c2nc3c4ccccc4c4ccccc4c3[nH]2)c1` gave KCNK3 block -10*, Kir21 block -0.01, KCNK9 block inactive, KCNQ1 pot inactive, hERG protect -6 and KCNQ1 block inactive.
For COc1cc(C[C@@H](CO)[C@H](CO)Cc2ccc(O)c(OC)c2)ccc1O the results were Kir21 block -0.19, KCNK9 block inactive, KCNQ1 pot inactive, hERG protect -8 and KCNQ1 block inactive.
`COc1ccc(OCC(=O)NNC(=O)C(=O)Nc2cc(OC)ccc2OC)cc1` gave KCNK3 block inactive, Kir21 block -0.4, KCNK9 block inactive, KCNQ1 pot inactive, hERG protect 15* and KCNQ1 block inactive.
Screening Cc1cc(C)c(C)c(OCCNCc2ccccc2)c1 returned KCNK3 block inactive, Kir21 block -5.5*, KCNK9 block inactive, KCNQ1 pot inactive, hERG protect -6 and KCNQ1 block inactive.
CC(Sc1ccc(Cl)cc1)C(=O)NNC(=O)c1ccccc1O (stereo not drawn) was read as KCNK3 block inactive, Kir21 block 1.9, KCNK9 block inactive, KCNQ1 pot inactive, hERG protect -13 and KCNQ1 block 6*.
For COc1ccccc1CNS(=O)(=O)c1cc2c3c(c1)CCN3C(=O)CC2 the results were KCNK3 block inactive, Kir21 block -0.04, KCNK9 block inactive, KCNQ1 pot inactive, hERG protect -8 and KCNQ1 block inactive.
O=C(CSc1nccn1-c1ccc(Cl)cc1)NCc1ccc2c(c1)OCO2 was read as KCNK3 block inactive, Kir21 block -4.5*, KCNK9 block inactive, KCNQ1 pot inactive, hERG protect -2 and KCNQ1 block inactive.
For CCCCOC(=O)Nc1cc(C)c(Cl)cc1OC the results were KCNK3 block inactive, Kir21 block -0.51, KCNK9 block inactive, KCNQ1 pot inactive, hERG protect 1 and KCNQ1 block inactive.
Cc1ccc(C(=O)NNC(=O)c2cccc(Br)c2)cc1 was read as KCNK3 block inactive, Kir21 block 1.7, KCNK9 block inactive, KCNQ1 pot inactive, hERG protect 11* and KCNQ1 block inactive.
CC1CCC(NC(=O)c2cc3ccccc3cc2O)CC1 (stereo not drawn) was read as KCNK3 block -11*.
For O=C(NCc1ccccn1)c1cc(-c2ccc(Cl)cc2)oc1C(F)(F)F the results were KCNK3 block inactive, Kir21 block -0.8, KCNK9 block -7.4*, KCNQ1 pot inactive, hERG protect -12 and KCNQ1 block inactive.
Screening N=c1c2c(-c3ccccc3)c(-c3ccccc3)n(Cc3ccco3)c2ncn1CCCN1CCOCC1 returned KCNK3 block inactive, Kir21 block -7.1*, KCNK9 block inactive, KCNQ1 pot inactive, hERG protect -5 and KCNQ1 block inactive.
Screening COC(=O)C1C2CC(C(Br)C2Br)C1C(=O)O (stereo not drawn) returned KCNK3 block inactive.
c1ccc(Nc2nc(NCc3ccco3)c3ccccc3n2)cc1 was read as KCNK3 block inactive, Kir21 block -17*, KCNK9 block inactive, KCNQ1 pot inactive, hERG protect -23 and KCNQ1 block inactive.
`CC(C)c1c(C(=O)N/N=C/C=C/c2ccccc2)nnn1-c1nonc1N` gave KCNK3 block inactive, Kir21 block -0.16, KCNK9 block inactive, KCNQ1 pot inactive, hERG protect -5 and KCNQ1 block inactive.
`Nc1nnnn1/N=C/c1ccc(F)cc1` gave KCNK3 block inactive, Kir21 block 0.69, KCNK9 block inactive, KCNQ1 pot inactive, hERG protect -5 and KCNQ1 block inactive.
`COc1c(CC=C(C)C)cc(C2CC(=O)c3c(O)cc(O)cc3O2)cc1CC=C(C)C` (stereo not drawn) gave KCNK3 block inactive, Kir21 block -1.1, KCNK9 block inactive, KCNQ1 pot inactive, hERG protect -13 and KCNQ1 block 8*.
